Screening results as filed in PubChem.
This is a sample that favours compounds with a hit; in the whole collection about 2.6% have one here.
T cell HTS: modulators of CD8 T cell-vesicle binding, primary screen, mouse 2C CD8+ T cells, flow cytometry; 2C CD8+ T cell-vesicle binding; hits give low values; response (vesicle binding), % at 7 µM; 330,000 tested, 0.068% active; AID 2052, 2009;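 active = response, share of CD8 T cells binding vesicles, and their 90th percentile fluorescence all below set limits, cut at about 80% in these data, passing the limit was not always enough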;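 also: values below 100% mean blocked vesicle binding to the CD8+ T cells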
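System: murine 2C transgenic CD8+ T lymphocytes; also added: QL9-loaded Drosophila micro-vesicles; times: binding 1.5 h at 37 °C; measured by: flow cytometry, PE anti-B7-1 (FL2) versus Alexa647 anti-CD8 (FL8), PFA-fixed; control set: Peptide-free naked vesicles (low) and QL9 vesicles with 0.7% DMSO vehicle (high)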
Myeloid diff 2: induction of myeloid progenitor differentiation, primary screen, cell-based, flow cytometry, MLPCN library | ER-HoxA9 myeloid progenitors, lysozyme-GFP differentiation | calls only at 10 µM | 360,000 tested, 1% active | AID 624256, 2012;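 active = normalized GFP-positive differentiation at or above the plate's own cutoff, the solvent-only control mean plus 3 SD; inconclusive = no clear call, values can overlap the other calls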;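 also: cells exposed to compound for four days before flow analysis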
SKN-1 block: suppressors of acrylamide-induced Pgst-4::GFP reporter in worms, primary screen, SKN-1 inhibitor project, whole organism, uHTS, GFP/RFP fluorescence ratio, strain VP596; AID 624304, 2012; inhibition, % at 21.8 µM; C. elegans VP596 Pgst-4::GFP/RFP ratio, 24 h; 360,000 tested, 0.49% active;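 active = interference check ratio from 0.5 to 1.5 plus GFP to RFP signal ratio inhibition reaching or exceeding a fixed threshold, cut at about 30% in these data, passing the limit was not always enough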
GRK2 aptamer HTS: compounds blocking aptamer binding on GRK2 – biochemical, human GRK2, bead flow cytometry, HTS, primary screen | Beta-adrenergic receptor kinase 1 (Homo sapiens), P25098 | FAM-aptamer displacement from GRK2 | inhibition of aptamer binding, % at 10 µM | 330,000 tested, 0.59% active | AID 488847, 2010;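 active = inhibition of aptamer binding above 40%, roughly 3 SD of noise, on plates passing a quality check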;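 also: median bead fluorescence of bound FAM aptamer so fluorescent compounds give negative values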
Rin1-Abl PPI inh: inhibitors of Rin1-Abl protein binding, primary screen, biochemical, TR-FRET; 360,000 tested, 0.4% active; Tyrosine-protein kinase ABL1 (Homo sapiens) + Ras and Rab interactor 1 (Homo sapiens), …; inhibition, % at 7.35 µM; AID 588664, 2011; in the data active = inhibition above about 5%, passing the limit was not always enough
Rce1 inh: yeast Rce1p protease inhibitors, primary screen, biochemical, fluorescence, cell-free homogeneous. 290,000 tested, 0.27% active. calls only. yeast membranes, quenched prenylated peptide cleavage fluorescence. AID 2563, 2010;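 active = fall in fluorescence gain of 50% or more versus controls, with final raw signal at or below 3038400; inconclusive = same 50% fall but final raw signal above 3038400; inactive = fall in fluorescence gain under 50%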;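 also: plate controls were neutral control wells for no effect and wells lacking membranes for full effect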
Myeloid diff: inducers of myeloid progenitor differentiation, confirmation, cell-based, GFP/Mac1 flow cytometry, cherry pick 01 | calls only | shares compounds with Myeloid diff 2 | ER-HoxA9 myeloid progenitors, GFP/Mac1 double-positive flow | 2,300 tested, 2% active;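 active = share of green or green-and-red cells above 9 and 9% in run 1 or 4 and 3% in run 2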
GFP autofluor: flagged as fluorescent in myeloid differentiation counter-screen; shares compounds with Myeloid diff 2; ER-HoxA9 myeloid progenitors, no estrogen, GFP autofluorescence flow cytometry; vehicle wells 0%, positive control 100%; fluorescence response, % (test concentration not listed); 2,300 tested, 7.4% active;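 active = over 5% cells positive for green fluorescent reporter, or over 2% positive for both it and APC stain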;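 also: range taken on the double positive population between DMSO and positive control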
* marks the source's active call; other numbers are inactive results; i = inactive; ? = inconclusive; · = not tested or not shown; + = active, no number.

SMILES	T cell HTS	Myeloid diff 2	SKN-1 block	GRK2 aptamer HTS	Rin1-Abl PPI inh	Rce1 inh	Myeloid diff	GFP autofluor
CC1CCCC(C)N1C(=O)CSc1ncccn1 (centres undefined)	310	i	26	0	4	·	·	·
O=C1NCCN1CCNS(=O)(=O)c1cc(C(F)(F)F)cc(C(F)(F)F)c1	223	i	9	0	1	i	·	·
CCN(CC)S(=O)(=O)c1cc(NC(=O)C2CCN(c3ncnc4sc(C)c(C)c34)CC2)ccc1Cl	400	+	-1	0	-1	i	i	0
CCSc1nnc(NC(=O)CCC2CCCCC2)s1	105	i	-2	0	-3	i	·	·
CCN(CC)CCNC(=O)c1cn(C)c2ccc(S(=O)(=O)N(C)C3CCCCC3)cc2c1=O	210	i	1	0	2	i	i	0
N/C(=N\OC(=O)Cc1cccs1)c1ccc([N+](=O)[O-])cc1	186	i	13	0	-4	i	·	·
Cc1cc(/C=C\c2ccccc2)nc2ccccc12	936	i	19	1	0	·	·	·
O=C(Oc1ccnc2cc(Cl)ccc12)N1CCOCC1	560	i	-14	0	3	i	i	0
COc1ccc(NC(=O)N[C@H]2CC[C@@H](CC(=O)NC3CCC3)O[C@@H]2CO)cc1	·	i	7	·	·	·	·	·
COc1ccc(C(=O)C[n+]2ccc(N(C)C)cc2)cc1	221	i	-2	0	0	i	i	0
Cc1cccc(/C=N/NC(=O)c2ccc(NC(=O)c3ccc(Cl)cc3)cc2)n1	268	+	2	0	1	·	i	2
O=c1oc2ccc(Cl)cc2nc1/C=C(\O)c1ccco1	411	+	-7	6	-1	i	i	0
O=C(Nc1ccc(F)cc1)c1cccc(N2C(=O)C3C4C=CC(C4)C3C2=O)c1 (centres undefined)	i	+	23	0	-3	i	i	0
O=C(NCC1OCCc2ccccc21)c1cc(COc2ccc(F)cc2Cl)on1 (centres undefined)	164	i	-2	0	1	i	·	·
N#Cc1c2nc3ccccc3nc2n2cc(NC(=O)c3ccc(F)cc3)ccc12	·	i	13	·	-3	·	i	3
O=c1oc2ccccc2nc1/C=C(\O)c1ccccc1	390	i	6	·	-2	i	·	·
Cc1ccc(-c2cc(-c3ccccc3)c3c(N)c(S(C)(=O)=O)sc3n2)cc1	327	i	16	2	-3	i	·	·
COc1cccc(-n2cc(CN(C)Cc3nc(Cc4cccc(F)c4)no3)cn2)c1	231	i	4	1	0	i	i	0
COc1cc2c(cc1OC)C(C)N(S(=O)(=O)c1cccs1)CC2 (centres undefined)	202	i	5	1	3	i	·	·
O=C1C=C(c2ccc(-c3ccccc3)cc2)C[C@@H](c2ccc(Cl)cc2)C1	104	i	-14	6	1	·	i	0
CC(=O)OCC(=O)Nc1ccccc1OC(F)F	798	i	5	0	1	·	·	·
Cc1nc2ncccn2c1-c1csc(Nc2ccccc2)n1	97	i	15	3	-3	i	·	·
O=C(NC1CCCC1)c1cnc2n(c1=O)CCS2	212	i	-3	0	-6	i	i	0
Cc1cccc(Cn2c(NCCO)nc3c2c(=O)n(C)c(=O)n3C)c1	230	+	0	2	4	i	i	0
Cc1[nH]nc2c1C1(C(=O)N(Cc3ccc(Cl)cc3)c3ccccc31)C(C#N)=C(N)O2 (centres undefined)	472	i	10	4	4	i	i	0
SMILES	T cell HTS	Myeloid diff 2	SKN-1 block	GRK2 aptamer HTS	Rin1-Abl PPI inh	Rce1 inh	Myeloid diff	GFP autofluor
COc1cc(COc2ccc3c(C)c(CC(=O)O)c(=O)oc3c2C)cc(OC)c1OC	126	i	-4	2	2	i	·	·
COc1ccc(CN(C)C(=O)CCC(=O)N2CCN(S(=O)(=O)c3ccc(Cl)cc3)CC2)c(OC)c1	·	i	9	·	-1	·	·	·
CS/C(=C(/C#N)S(=O)(=O)c1ccc(Cl)cc1)N1CCOCC1	768	i	3	0	-2	i	·	·
CC(C)(C)OC(=O)N1CC2(CCCCC2)CC1Cc1ccc(C(F)(F)F)cc1 (centres undefined)	·	i	-10	·	-4	·	i	0
Cc1cccc(NC2=C(Cl)C(=O)OC2OC(C)C)c1 (centres undefined)	243	i	2	0	5	i	·	·
NC(=O)c1sc2nc3c(c(-c4ccco4)c2c1N)CCC3	157	i	28	3	-5	i	·	·
COc1cc(CNc2ccc3[nH]c(=O)[nH]c3c2)ccc1OCc1ccccc1Cl	96	i	2	0	2	i	i	0
CCOC(=O)c1ccc(N2N=C(C)/C(=C/C=C/c3ccco3)C2=O)cc1	446	i	9	1	0	i	·	·
COc1ccc(CCNC(=O)CNC(=O)N2CC(=O)Nc3ccccc32)cc1OC	·	i	25	·	1	·	·	·
COc1cccc(C(=O)NC(=S)Nc2ccccc2N2CCCCC2)c1	i	+	21	2	2	i	i	1
CCCCn1c(N)c(N(CC(C)C)C(=O)c2ccc(OC)c(S(=O)(=O)N3CCOCC3)c2)c(=O)[nH]c1=O	·	i	-8	·	1	·	·	·
COc1ccc(N2CCN(C(=O)c3ccc(Cl)c(S(=O)(=O)N4CCCC4)c3)CC2)cc1	348	i	14	4	4	i	·	·
C[C@H]1c2cccc(O)c2C(O)=C2C(=O)C3(O)C(O)=C(C(N)=O)C(=O)[C@@H](N(C)C)[C@@H]3[C@@H](O)[C@@H]21 (some centres undefined)	140	i	1	1	7	·	·	·
COc1cc(C(=O)N=c2sccn2C)c([N+](=O)[O-])cc1OC	136	i	14	2	-1	i	·	·
Cn1c(=O)oc2cc(S(=O)(=O)N3CCCC(C(=O)NCc4cccs4)C3)ccc21 (centres undefined)	364	i	6	0	-1	i	i	0
